Laboratory results from PubChem BioAssay AID504538 (Southern Research Specialized Biocontainment Screening …, 2011).
Activity calls are given as the source filed them. How the calls were made is not given here.

Test system: E. coli EV36 T7 phage lysis, OD600 3 h
Test: T7 lysis protection in EV36 bacteria – E. coli EV36, T7 phage, set 2, counter-screen for bacterial capsule biogenesis inhibitors, dose response (AID 504538)
Settings: not given
Summary of the method: (§1)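 buffer or medium = LB broth, overnight culture diluted 1:100 | test system = Escherichia coli EV36, K1 and K-12 hybrid strain | detection = OD600 absorbance at 3 h post-infection | compound dosing = 0.39–100 µM final, 1% DMSO | schedule = 1.5 h at 37 °C, then 3 h phage | repeats = quadruplicate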

Row | SMILES | IC50
1 | NC(N)=N/N=C/c1ccc(OCc2ccccc2)cc1 | 45 µM (inactive)
2 | COc1cc(/C=N/N=C(N)N)ccc1OCc1ccccc1Cl | 44 µM (inactive)

Test system: not listed separately
Test: as above
Settings: E. coli EV36 T7 phage lysis, OD600 3 h; at 100 µM (top of the series)
Summary of the method: as §1

Row | SMILES | phage lysis inhibition
3 | O=C(Nc1cccc(C2=NCCN2)c1)Nc1cccc(C2=NCCN2)c1 | 88.6% (inactive)
4 | CCN(CC)c1ccc2c(-c3ccc(S(=O)(=O)O)cc3S(=O)(=O)O)c3ccc(=[N+](CC)CC)cc-3oc2c1 | 110% (inactive)
5 | COc1ccc(-c2cc(C(=O)O)c3ccccc3n2)cc1 | 102% (inactive)
6 | N=C(N)SCCc1cccc(CCSC(=N)N)c1 | 99.9% (inactive)
7 | O=C1c2c(O)ccc(O)c2C(=O)c2c(NCCNCCO)ccc(NCCNCCO)c21 | 140% (inactive)
8 | Cc1cccc(-c2cc(C(=O)O)c3ccccc3n2)c1 | 102% (inactive)
